Converted amounts (≈) assume the structure as drawn.
How the values were obtained:
[1] = test system: Plasmodium berghei; assay: Antimalarial activity against GFP-transfected Plasmodium berghei ANKA infected in NMRI mouse model assessed as reduction in parasitemia at 50 mg/kg, po dosed 4 times relative to control; type: functional; parameters: scale not given: the % may be the effect or the level left
How it was run: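 Mice (n = 3) infected with GFP-transfected P. berghei ANKA. Compound in 70% Tween-80/30% ethanol, diluted 10-fold in water, given orally at 4, 24, 48 and 72 h post-infection. Blood taken day 4 (96 h); parasitemia by flow cytometry, detection limit 0.1%. Activity = difference in mean % parasitemia between control and treated, as % of control.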

[2] = test system: Plasmodium falciparum; assay: Antimalarial activity against asexual blood stage drug-sensitive Plasmodium falciparum NF54 infected in erythrocytes assessed as reduction in parasitemia incubated up to 72 hrs by [3H]hypoxanthine incorporation assay; type: functional, organism-based
How it was run: (§1)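 [³H]-Hypoxanthine incorporation assay (modified) on asexual blood-stage P. falciparum in vitro. IC₅₀ values are means of ≥2 independent experiments.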

[3] = Selectivity index, ratio of IC50 for Cytotoxicity against CHO cells assessed as inhibition of cell viability by MTT assay to IC50 for antimalarial activity against asexual blood stage Plasmodium falciparum NF54 assessed as reduction in parasitemia incubated up to 72 hrs by [3H]hypoxanthine incorporation assay; type: toxicity, cell-based; conditions: hamster, read-out: Selectivity Index
How it was run: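 Selectivity index is IC₅₀(CHO)/IC₅₀(NF54). […] IC₅₀ came from nonlinear dose-response fitting. Parasite IC₅₀ came from the [³H]-hypoxanthine assay.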

[4] = Resistance index, ratio of IC50 for antimalarial activity against asexual blood stage multi drug-resistant Plasmodium falciparum K1 to IC50 for antimalarial activity against asexual blood stage drug-sensitive Plasmodium falciparum NF54; type: functional
How it was run: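 Resistance index is IC₅₀(K1)/IC₅₀(NF54). Both IC₅₀s came from the [³H]-hypoxanthine incorporation assay, as means of ≥2 independent experiments.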

[5] = Metabolic stability in mouse liver microsomes assessed as compound remaining at 1 uM incubated for 30 mins by LC-MS/MS analysis; type: ADME, Microsome; conditions: read-out: Stabilty
How it was run: (§2)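 Single-point design: 1 μM compound with 0.4 mg/mL liver microsomes in 0.1 M phosphate buffer pH 7.4 for 30 min. Quenched with ice-cold acetonitrile containing carbamazepine internal standard, centrifuged, analyzed by LC−MS/MS. Percent remaining from internal-standard-corrected peak areas at 30 min versus 0 min. Propranolol, midazolam and MMV390048 as controls.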

[6] = test system: CHO; assay: Cytotoxicity against CHO cells assessed as inhibition of cell viability by MTT assay; type: cell-based; conditions: Cricetulus griseus
[7] = test system: Plasmodium falciparum; assay: Antiplasmodial activity against […] Plasmodium falciparum NF54 early gametocytes transfected with GFP-Luc […] at 5 uM incubated for 48 hrs by microscopy based luciferase reporter gene assay relative to control; type: functional
How it was run: (§3)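 NF54-Pfs16-GFP-Luc gametocytes, assays set up day 5 (early, stage II/III) or day 10 (late, stage IV/V). Culture at 2−3% gametocytemia, 1.5% hematocrit, 48 h drug exposure at 37 °C under 90% N₂/5% O₂/5% CO₂. Lysates mixed with luciferin; bioluminescence read with 10 s integration. Dual-point: one biological repeat in technical triplicate. Methylene blue (5 μM) reference.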

[8] = test system: Plasmodium falciparum; assay: Antiplasmodial activity against […] Plasmodium falciparum NF54 late gametocytes transfected with GFP-Luc […] at 1 uM incubated for 48 hrs by microscopy based luciferase reporter gene assay relative to control; type: functional; how it was run: as §3
[9] = Kinetic solubility of the compound in pH 6.5 incubated for 24 hrs by HPLC-DAD analysis; type: physicochemical; conditions: buffer, read-out: Kinetic_solubility
How it was run: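 Miniaturized shake-flask method. 10 mM DMSO stock dried down, phosphate buffer pH 6.5 added, shaken 24 h at 25 °C. Centrifuged 3500g for 15 min; supernatant analyzed by HPLC-DAD against 10−220 μM DMSO calibration curve. Reserpine, hydrocortisone and MMV390048 as controls.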

[10] = Metabolic stability in human liver microsomes assessed as compound remaining at 1 uM incubated for 30 mins by LC-MS/MS analysis; type: ADME, Microsome; conditions: read-out: Stabilty; how it was run: as §2
[11] = test system: Plasmodium falciparum; assay: Antiplasmodial activity against […] Plasmodium falciparum NF54 early gametocytes transfected with GFP-Luc […] at 1 uM incubated for 48 hrs by microscopy based luciferase reporter gene assay relative to control; type: functional; how it was run: as §3
[12] = test system: Plasmodium falciparum; assay: Antimalarial activity against asexual blood stage multi drug-resistant Plasmodium falciparum K1 infected in erythrocytes assessed as reduction in parasitemia incubated up to 72 hrs by [3H]hypoxanthine incorporation assay; type: functional, organism-based; how it was run: as §1
[13] = Metabolic stability in rat liver microsomes assessed as compound remaining at 1 uM incubated for 30 mins by LC-MS/MS analysis; type: ADME, Microsome; conditions: read-out: Stabilty; how it was run: as §2
[14] = test system: Plasmodium falciparum; assay: Antiplasmodial activity against […] Plasmodium falciparum NF54 late gametocytes transfected with GFP-Luc […] at 5 uM incubated for 48 hrs by microscopy based luciferase reporter gene assay relative to control; type: functional; how it was run: as §3
[15] = test system: Plasmodium falciparum; assay: Antiplasmodial activity against […] Plasmodium falciparum NF54 early gametocytes transfected with GFP-Luc […] incubated for 48 hrs by microscopy based luciferase reporter gene assay relative to control; type: functional, organism-based; conditions: NF54, 48 h
How it was run: (§4)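 Transgenic NF54-Pfs16-GFP-Luc gametocytes, read by luciferase reporter. Early assays were set up on day 5 (50% stage II/50% stage III) and late assays on day 10 (40% stage IV/60% stage V). Luciferin was added to lysates at room temperature and bioluminescence read. Methylene blue (5 μM) was the reference. Single-point screens at 1 and 5 μM used n=1 in technical triplicate. IC₅₀ came from a normalized nonlinear fit, n≥3 in triplicate.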

[16] = test system: Plasmodium falciparum; assay: Antiplasmodial activity against […] Plasmodium falciparum NF54 late gametocytes transfected with GFP-Luc […] incubated for 48 hrs by microscopy based luciferase reporter gene assay relative to control; type: functional, organism-based; conditions: NF54, 48 h; how it was run: as §4

Compound | Activity [1] [%] | IC50 [2] [nM] | selectivity ratio at 72 h [3] | Ratio IC50 [4] | remaining at 0.5 h, 1 µM [5] [%] | IC50 [6] [nM] | inhibition at 5 µM [7] [%] | inhibition at 1 µM [8] [%] | solubility kinetic at 24 h [9] [µM] | remaining at 0.5 h, 1 µM [10] [%] | inhibition at 1 µM [11] [%] | IC50 [12] [nM] | remaining at 0.5 h, 1 µM [13] [%] | inhibition at 5 µM [14] [%] | IC50 [15] [nM] | IC50 [16] [nM]
Cc1cc(CNC(C)(C)C)c(O)c(Nc2nc3ccccc3n2Cc2ccc(C(F)(F)F)cc2)c1 | <40 | 400 | 75.1 | 0.58 | 62 | 30000 | 96 | 0 | 50 (≈ 24.1 µg/mL) | 99 | 45 | 230 | 41 | 62 | 920 | 
CCN(CC)Cc1cc(F)cc(Nc2nc3ccccc3n2Cc2ccc(C(F)(F)F)cc2)c1O |  | 170 | > 294 | 1.12 |  | > 50000 | 90 | 0 |  |  | 74 | 190 |  | 10 | 97 | > 5000
CC(C)(C)NCc1cc(Cl)cc(Nc2nc3ccccc3n2Cc2ccc(C(F)(F)F)cc2)c1O |  | 280 | 130 | 0.21 | 36 | 36300 | 92 | 0 | < 5 | 81 | 44 | 60 | 9 | 0 | 590 | 
CCN(CC)Cc1cc(Cl)cc(Nc2nc3ccccc3n2Cc2ccc(C(F)(F)F)cc2)c1O |  | 150 | > 333 | 0.33 |  | > 50000 | 89 | 2 |  |  | 69 | 50 |  | 10 | 56 | 1900
CCNCc1cc(C)cc(Nc2nc3cc(F)c(F)cc3n2Cc2ccc(C(F)(F)F)cc2)c1O |  | 260 | 7.84 | 0.5 | 93 | 2040 | 94 | 0 | 16 (≈ 7.85 µg/mL) | 99 | 86 | 130 | 77 | 24 | 210 | 2330
CCN(CC)Cc1c(Cl)ccc(Nc2nc3ccccc3n2Cc2ccc(C(F)(F)F)cc2)c1O |  | 1840 | > 27 | 0.21 |  | > 50000 | 59 | 5 |  |  | 7 | 380 |  | 1 | 3060 | 
CCN(CC)Cc1cc(C)cc(Nc2nc3ccccc3n2Cc2ccc(C(F)(F)F)cc2)c1O |  | 190 | 154 | 0.32 | < 7 | 29300 | 97 | 41 | < 5 | 36 | 91 | 60 | < 7 | 62 | 110 | 
CC(C)(C)NCc1cc(Cl)cc(Nc2nc3cc(F)c(F)cc3n2Cc2ccc(C(F)(F)F)cc2)c1O | <40 | 190 | > 263 | 0.47 | 94 | > 50000 | 70 | 31 | < 5 | 89 | 14 | 90 | 94 | 1 | 690 | 
CCN(CC)Cc1cccc(Nc2nc3ccccc3n2Cc2ccc(C(F)(F)F)cc2)c1O |  | 440 | > 113 | 0.3 |  | > 50000 | 93 | 35 |  |  | 71 | 130 |  | 56 | 1450 | 
CCNCc1cc(C)cc(Nc2nc3ccccc3n2Cc2ccc(C(F)(F)F)cc2)c1O |  | 780 | 24.1 | 0.39 | 52 | 18800 | 95 | 0 | 35 (≈ 15.9 µg/mL) | 98 | 30 | 300 | 51 | 14 | 990 | 
CCN(CC)Cc1cccc(Nc2nc3ccccc3n2Cc2ccc(F)cc2)c1O |  | 360 | > 136 | 0.5 |  | > 50000 | 91 | 36 |  |  | 65 | 180 |  | 58 | 2230 | 
CCN(CC)Cc1cc(C)cc(Nc2nc3ccccc3n2Cc2ccc(F)cc2)c1O |  | 550 | 34 | 0.38 |  | 18700 | 97 | 41 |  |  | 81 | 210 |  | 58 | 880 | 
Cc1cc(CNC(C)(C)C)c(O)c(Nc2nc3cc(F)c(F)cc3n2Cc2ccc(C(F)(F)F)cc2)c1 |  | 250 | 40.2 | 0.6 | > 99 | 10000 | 96 | 0 | < 5 | 90 | 60 | 150 | 89 | 73 | 520 | 
CCN(CC)Cc1ccc(C)c(Nc2nc3ccccc3n2Cc2ccc(C#N)cc2)c1O |  | 870 | > 57 | 0.95 |  | > 50000 | 96 | 0 |  |  | 19 | 830 |  | 22 |  | 

— ChEMBL document CHEMBL4834426, “Antimalarial Benzimidazole Derivatives Incorporating Phenolic Mannich Base Side Chains Inhibit Microtubule and Hemozoin Formation: Structure-Activity Relationship and In Vivo Oral Efficacy Studies” (J Med Chem, 2021)
